# Compound activity deposited in PubChem BioAssay by several laboratories.
# Rce1 inhib: yeast Ras-converting enzyme inhibition; calls only; 290,000 compounds, 0.27% hits; Q03530; yeast membranes, quenched prenylated peptide cleavage fluorescence;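 active means fall in fluorescence gain of 50% or more versus controls, with final raw signal at or below 3038400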;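 further: plate controls were neutral control wells for no effect and wells lacking membranes for full effect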
# MEKK2wt PB1 HTS: raises or lowers MEK5 binding to wildtype human MEKK2 PB1 domain; Q9Y2U5; bead flow cytometry, Alexa488-MEK5 binding to MEKK2 WT; actives lie on both sides; binding response (% of control), % at 10 µM; 290,000 compounds, 1.1% hits; in the data active means binding response below about 67% or above about 130%
# MEKK2 mut-MEK5: signal of MEK5 binding to mutant human MEKK2 PB1 domain; bead flow cytometry, Alexa488-MEK5 binding to MEKK2 mutant; percent response, % at 10 µM; 290,000 compounds, 0.35% hits; AID 1530; in the data active means percent response above about 24%, passing the limit was not always enough
# T cell HTS: modulates CD8 T cell binding to vesicles; 330,000 compounds, 0.068% hits; AID 2052; response (vesicle binding), % at 7 µM; 2C CD8+ T cell-vesicle binding, flow cytometry; hits give low values;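 active means response, share of CD8 T cells binding vesicles, and their 90th percentile fluorescence all below set limits, cut at about 80% in these data, passing the limit was not always enough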;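 further: values below 100% mean blocked vesicle binding to the CD8+ T cells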
#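 Incubation: binding step 1.5 h, 37 °C, antibody labelling 20 min, ice; system: murine 2C transgenic CD8+ T lymphocytes; technique: cytometric PE anti-B7-1 and Alexa647 anti-CD8 signals after 1% paraformaldehyde fixation; also added: QL9-charged Drosophila Ld/ICAM-1/B7-1 vesicles; control set: naked versus QL9-loaded vesicles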
# UCH37 DUB inh: human UCH37 deubiquitinating enzyme inhibition. Q9Y5K5. purified proteasome/UCH37, Ub-AMC cleavage fluorescence. inhibition, % (concentration not given with the values). 330,000 compounds, 0.33% hits. AID 588478;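 active means mean inhibition over replicate wells above about 20%, limit read from the data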;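 further: 0% = compound-free wells with enzyme and 100% = wells lacking proteasome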
#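 system = Proteasome-associated human UCH37 deubiquitinase | amount = 0.15 nM proteasome as dispensed | medium = pH 7.4 Tris-HCl (50 mM) with ovalbumin, ATP-MgCl2, DTT | incubation = 30 min preincubation with enzyme, 25 min cleavage at room temperature | detection = AMC fluorescence 355/460 nm | read-out basis = percent inhibition | controls = no-proteasome and no-compound wells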
# MEKK3 PB1 HTS: raises or lowers MEK5 binding to the human MEKK3 PB1 domain | binding response (% of control), % at 10 µM | bead-based flow cytometry, Alexa488-MEK5 binding to MEKK3; actives lie on both sides; 0 = blocked by unlabeled MEK5, 100 = vehicle | Q99759 | 290,000 compounds, 1.4% hits;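 active means binding response more than 3 SD above or below the average of its plate-row segment, actives on both sides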;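 further: Alexa488 bead fluorescence after subtracting the streptavidin-only scavenger bead signal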
# Target sequence (Q99759 whole entry, looked up, the tested form may be a part): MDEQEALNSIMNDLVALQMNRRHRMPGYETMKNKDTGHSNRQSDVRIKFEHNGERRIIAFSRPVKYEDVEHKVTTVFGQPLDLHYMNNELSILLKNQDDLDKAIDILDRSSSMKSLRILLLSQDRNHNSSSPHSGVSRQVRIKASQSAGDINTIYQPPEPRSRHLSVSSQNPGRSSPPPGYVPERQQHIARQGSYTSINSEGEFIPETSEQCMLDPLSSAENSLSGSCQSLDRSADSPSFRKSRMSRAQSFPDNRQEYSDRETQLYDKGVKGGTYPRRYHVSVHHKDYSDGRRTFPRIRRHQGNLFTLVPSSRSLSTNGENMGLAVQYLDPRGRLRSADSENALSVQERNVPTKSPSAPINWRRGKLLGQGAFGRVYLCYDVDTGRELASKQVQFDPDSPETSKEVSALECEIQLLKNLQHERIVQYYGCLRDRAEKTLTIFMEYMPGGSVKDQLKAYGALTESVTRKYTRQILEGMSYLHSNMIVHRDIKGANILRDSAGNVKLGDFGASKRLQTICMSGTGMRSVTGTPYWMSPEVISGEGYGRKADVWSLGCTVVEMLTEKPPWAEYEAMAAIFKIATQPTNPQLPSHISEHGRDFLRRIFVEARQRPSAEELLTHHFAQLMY
# * marks the source's active call; other numbers are inactive results; i = inactive; . = not tested or not shown; + = active, no number; [ ] = another dose, or the depositor's remark. A selection: hits, their analogues and other compounds. The true share with any hit is near 2.5%.
SMILES,Rce1 inhib,MEKK2wt PB1 HTS,MEKK2 mut-MEK5,T cell HTS,UCH37 DUB inh,MEKK3 PB1 HTS
O=C1C(=O)N(CCCN2CCOCC2)C(c2ccc(F)cc2)/C1=C(/O)c1ccccc1 (stereo not drawn),i,98,-20,31,23*,87
O=c1[nH]c2ccccc2c(=O)n1Cc1ccco1,i,99,5,664,21*,96
CCN(c1ccccc1)S(=O)(=O)c1ccc(Cl)c(NC(=O)Nc2ccc(Cl)cc2C#N)c1,i,99,1,206,-4,101
Cn1c(OCc2cccnc2)nc2c1c(=O)n(Cc1ccccc1)c(=O)n2C,i,99,-6,130,3,93
COc1ccc(C=NNC(=O)c2ccncc2)cc1[N+](=O)[O-],.,.,.,.,5,.
O=C(Nc1ccnn1C1CCN(Cc2c[nH]c3ccccc23)CC1)c1ccccc1,i,135*,21,376,4,105
OC(COCC(F)(F)C(F)(F)C(F)(F)C(F)F)Cn1c2ccc(Cl)cc2c2cc(Cl)ccc21 (stereo not drawn),i,135,53*,230,.,100
CN(C)c1ccc(N=Cc2nc(-c3ccccc3)oc2OC(=O)c2ccccc2)cc1,i,93,0,5.7*,8,96
Cc1cccc(/C=N/NC(=O)c2ccc(Br)cc2)c1,+,87,-4,662,.,85
COC(=O)c1c(N=CN(C)C)sc2c1CCN(c1ncc(C(F)(F)F)cc1Cl)C2,.,.,.,.,5,.
CC1CCCCC1NC(=O)Cn1cc([N+](=O)[O-])ccc1=O (stereo not drawn),.,.,.,516,7,.
CCN1CCN(Cc2ccc(C(=O)Nc3ccc(C)c(NCc4cnc(NC(=O)OC)cn4)c3)cc2C(F)(F)F)CC1,i,123,6,335,4,105
C/C(=N\NC(=O)c1ccc(Br)cc1)C1C(=O)c2ccccc2C1=O,i,105,3,785,.,103
C=CCN1C(=O)/C(=C/C=C2/N(CC)c3ccc(S(=O)(=O)N(C)C)cc3N2CC)SC1=S,i,36*[inhibitor],-17,64,4,65
O=C1CSC(=NN=Cc2ccccc2)N1c1ccc(O)cc1,.,.,.,.,4,.
CC1CC(C)CN(CCCNC(=O)C2CCN(c3nnc(-n4cccc4)s3)CC2)C1 (stereo not drawn),i,155*,20,228,4,100
COc1ccc(-c2cnc(N)n2CC2CCCO2)cc1 (stereo not drawn),i,-6.0*,3,463,-7,97
COc1ccc(-c2nc(CC(=O)O)cs2)cc1OC,+,106,1,316,.,104
Oc1ccc(N=Nc2cccc(C(F)(F)F)c2)cc1C=Nc1ccc(N2CCOCC2)cc1,i,80,-3,0.0*,.,87
Cc1cccc2nc(-c3cccnc3)c(NCCC(C)C)n12,i,-11*,2,364,-148,95
COc1ccccc1NC(=O)CN1CCC(n2nnc3cc(F)ccc32)CC1,i,106,-2,544,3,103
O=C(NCCCN1CCN(Cc2ccccc2)CC1)C1CCN(c2nnc(-n3cccc3)s2)CC1,i,197*,56*,180,0,111
CC(=NNC(=O)c1cccnc1)c1ccc(Br)cc1,.,.,.,.,3,.
Cc1nc(N2CCCCC2C)c2c(C)c(C(=O)Nc3ccccc3C(F)(F)F)sc2n1 (stereo not drawn),+,96,-4,515,-49,103
CC(=O)Nc1ccc(C(C)=NNc2nc(Nc3ccccc3)nc(N3CCOCC3)n2)cc1,.,.,.,.,2,.
SMILES,Rce1 inhib,MEKK2wt PB1 HTS,MEKK2 mut-MEK5,T cell HTS,UCH37 DUB inh,MEKK3 PB1 HTS
CCc1nc(Nc2ccc(N3CCN(C(C)=O)CC3)cc2)c2oc3ccccc3c2n1,+,101,-1,232,-1,94
C(=NNc1nccc(-c2cccnc2)n1)c1ccccc1,.,.,.,.,9,.
CCC(C)=NOc1nc(C)cc(C)n1,.,.,.,.,0,.
COc1ccc(OCC(O)Cn2c(=N)n(Cc3ccccc3)c3ccccc32)cc1 (stereo not drawn),i,122,5,462,6,95
COc1ccc(Nc2nc(NCc3ccco3)nc(NN=Cc3ccccc3Cl)n2)cc1,.,.,.,.,-1,.
Cc1ccc(C(C)C)cc1NC(=O)Nc1ccc([N+](=O)[O-])cc1,i,157*,25*,73,.,112
Cc1ccc(S(=O)(=O)NC2c3cccc4cccc(c34)C2Sc2nc(C)cc(C)n2)cc1 (stereo not drawn),i,98,-1,268,2,103
O=C(NN=Cc1cccnc1)c1cc(-c2ccc(Cl)cc2)nc2ccccc12,.,.,.,.,1,.
CCCN1CCc2c(sc(NC(=O)c3ccc(S(=O)(=O)N4CCN(C(=O)OCC)CC4)cc3)c2C(N)=O)C1,i,4.0*,4,369,1,102
CC(C)c1c(C(=O)N/N=C/c2c[nH]c3ccccc23)nnn1-c1nonc1N,+,100,-2,312,.,99
COc1cccc2cc(C(=O)C3=C(O)C(=O)N(c4cc(C)on4)C3c3cccs3)oc12 (stereo not drawn),i,-11*,2,180,1,100
COC(=O)c1cc(NC(=O)c2ccccc2)c(=O)oc1CC=NOCc1ccc(Cl)cc1Cl,.,.,.,.,1,.
CS(=O)(=O)c1ccc(C(=O)OCC(=O)N(CCc2ccccc2)Cc2ccccc2)cc1,+,.,.,382,4,.
O=C(CN(Cc1ccco1)C(=O)c1ccc(Cl)cc1)Nc1c(Cl)cc(Cl)cc1Cl,i,99,0,162,2,98
N#C/C(C(N)=O)=C1/SC=C(c2ccccc2)N1c1ccccc1,i,96,20,435,-17,107
COc1ccccc1/C=C/CN1CCCC(CO)(Cc2cccc(Cl)c2)C1 (stereo not drawn),i,190*,60*,266,0,111
Cc1ccc(-c2ccc(C=N/N=C3/NC(=O)C(CC(=O)O)S3)o2)c([N+](=O)[O-])c1 (stereo not drawn),.,.,.,.,25*,.
O=C(O)/C=C/C(=O)Nc1ccc(OC(F)(F)F)cc1,i,-3.0*,2,110,3,105
CC1=[N+](C)c2c(ccc3cccnc23)C1(C)C,.,-9.0*,-15,.,-5,91
COc1ccc(NS(=O)(=O)c2cccc(C(=O)NN=Cc3cccs3)c2)cc1,.,.,.,.,6,.
O=C(CON=Cc1ccccc1OC(F)F)NC1CCCCC1,.,.,.,.,-1,.
Cc1ccc(/C(O)=C2/C(=O)C(=O)N(CCN3CCOCC3)C2c2cccs2)cc1 (stereo not drawn),i,.,.,113,24*,.
